EBV gp42 block: EBV gp42 inhibition; Q1HVG2; Fluorescence polarization binding assay, mP read-out; inhibition, % (tested at 21.74 µM); actives 0.42% (n = 220,000); AID 1085; in the data active = inhibition above about 50%
VIM-2 inhibitor: inhibitors of Pseudomonas aeruginosa VIM-2 metallo-beta-lactamase; actives 0.89% (n = 290,000); inhibition, % at 5.6 µM; purified VIM-2, nitrocefin hydrolysis, epi-absorbance fluorescence;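 active = inhibition above the mean of all tested compounds plus 3 SD, cutoff set per screening run, cut at about 7.5% in these data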;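 also: red hydrolysis product quenches plate fluorescence so inhibitors raise well fluorescence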
BCLXL inh: blocks human Bcl-xL binding to Bim BH3 peptide | Q07817 | GST-Bcl-xL / FITC-Bim BH3 peptide fluorescence polarization | inhibition, % at 10.9 µM | actives 0.7% (n = 320,000);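 active = inhibition above the mean of all tested compounds plus 3 SD, cutoff set per campaign, cut at about 30% in these data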;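 also: inhibitors lower millipolarization by displacing the labeled peptide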
IMP-1 inh: inhibitors of Pseudomonas aeruginosa IMP-1 metallo-beta-lactamase; purified IMP-1, nitrocefin hydrolysis, epi-absorbance fluorescence; inhibition, % at 5.6 µM; actives 0.45% (n = 290,000);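 active = inhibition above the mean plus 3 SD of all compounds in the same screening run, cut at about 4.5% in these data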
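System: Purified IMP-1 | Read-out basis: Percent enzyme inhibition | Controls: IMP-1 with DMSO as 0%, enzyme-free DMSO as 100% | Replicates: One well per compound | Doses: 5.6 µM nominal single concentration | Detection: Epi-absorbance fluorescence, 480 nm excitation, 530 nm emission | Incubation: 25 °C, 15 min preincubation, 25 min reaction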
GLD-1 TGE inh: GLD-1-TGE RNA interaction inhibition (C. elegans) | Q17339 | purified GLD-1 + fluorescein TGE RNA, fluorescence polarization | inhibition, % at 5.96 µM | actives 0.44% (n = 320,000) | AID 2280;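 active = percent inhibition above a per-plate cutoff, the plate mean of test compounds plus 3 SD, cut at about 30% in these data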
Target sequence (Q17339 whole entry, looked up): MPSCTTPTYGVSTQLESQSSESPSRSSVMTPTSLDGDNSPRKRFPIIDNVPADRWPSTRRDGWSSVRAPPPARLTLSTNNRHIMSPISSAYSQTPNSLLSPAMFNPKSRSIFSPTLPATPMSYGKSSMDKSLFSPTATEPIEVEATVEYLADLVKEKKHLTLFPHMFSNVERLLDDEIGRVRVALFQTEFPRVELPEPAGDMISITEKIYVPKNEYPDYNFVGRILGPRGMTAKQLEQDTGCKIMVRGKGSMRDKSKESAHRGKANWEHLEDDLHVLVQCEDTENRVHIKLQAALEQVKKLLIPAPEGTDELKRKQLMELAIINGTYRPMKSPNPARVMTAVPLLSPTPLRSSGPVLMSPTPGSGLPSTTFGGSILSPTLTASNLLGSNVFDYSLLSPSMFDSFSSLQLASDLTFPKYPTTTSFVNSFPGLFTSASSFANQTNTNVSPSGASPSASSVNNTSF
MEX-5 binding: C. elegans MEX-5 TCR-2 RNA binding activity. AID 1832. MEX-5/FITC-TCR2 RNA binding, fluorescence polarization; stronger effect = lower value. actives 0.38% (n = 300,000). activity score (negative = inhibition of binding), % at 10 µM. Q9XUB2;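 active = inhibition past about -25% in most replicates, and total fluorescence under double the plate's negative control median, limit read from the data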
Hits are given with their value; n = inactive; u = inconclusive; x = no result shown; + = active, no number. In the library only some 2.2% were active in any assay of this set; here they are far more common.

SMILES	EBV gp42 block	VIM-2 inhibitor	BCLXL inh	IMP-1 inh	GLD-1 TGE inh	MEX-5 binding
OC(C#Cc1ccccn1)c1cccs1 (stereo not drawn)	n	n	42	n	n	-35
Nc1sccc1C(=O)c1ccc(Cl)cc1	n	n	x	n	x	n
O=C(CN1CCSCC1)N1CCc2[nH]c3ccc(Br)cc3c2C1	n	n	x	n	x	n
Cc1ccc(-c2nnc(Nc3ccc(CC(N)=O)cc3)c3ccccc23)cc1S(N)(=O)=O	x	n	n	n	n	-32
Cc1cc(OCc2cc(C(=O)N3CCCCCC3)no2)cc(C)c1Cl	x	n	n	n	n	n
CC1CCCCN1C(=S)NC(=O)c1cc(Br)ccc1Cl (stereo not drawn)	x	x	n	x	n	x
NC(=O)c1c(NC(=O)c2c(F)cccc2F)sc2c1CCN(Cc1ccccc1)C2	x	n	n	n	n	-35
O=C1CCC(C(=O)Nc2ccc([N+](=O)[O-])cc2)N1 (stereo not drawn)	x	x	n	x	n	x
COc1cccc2c1C(=O)c1c(O)c3c(c(O)c1C2=O)C[C@](O)(C(C)=O)C[C@H]3O[C@@H]1C[C@@H](N)[C@@H](O)[C@@H](C)O1	x	x	+	x	+	u
CCN1CCN(Cc2c(O)ccc3c2O/C(=C\C=C\c2ccccc2OC)C3=O)CC1	n	n	39	28	n	u
N#CC1=C(N)C(C#N)(C#N)C(c2cccnc2)C2COCC=C12 (stereo not drawn)	n	n	n	n	n	-26
CCN1CCN(c2nnc(-c3ccccc3)c3ccccc23)CC1	x	n	n	n	n	n
COc1cc2c(cc1OC)C(c1ccccc1)CC2=O (stereo not drawn)	n	n	n	10	n	n
COc1ccc(OC)c(NC(=O)CN(Cc2ccc(F)cc2)C2CCCCC2)c1	x	n	n	n	n	n
COc1ccc(/C=C(/NC(=O)c2ccco2)C(=O)NCc2ccco2)cc1OC	x	n	n	n	n	n
O=C(NC1CCCCC1)C(c1cccs1)N(C(=O)c1ccccn1)c1ccccc1 (stereo not drawn)	n	n	n	n	n	n
CCCOc1ccc(-c2cc(C(=O)NCC3CCCO3)c3ccccc3n2)cc1 (stereo not drawn)	n	n	n	n	n	n
Cc1cc(Cl)cc2c(N=Nc3ccccc3C(=O)O)c(O)[nH]c12	x	n	n	n	n	n
O=C1c2cccc3cccc(c23)C(=O)N1CCN1CCN(C(=S)Nc2ccc(F)cc2)CC1	n	n	n	n	n	n
N#C/C(=C\c1ccc[nH]1)C(=O)Nc1ccccc1F	x	n	x	n	x	x
CC(=O)Nc1ccc(/C=C/C(=O)c2ccc3c(c2)OCCO3)cc1	x	n	n	n	n	-53.3
Cc1ccc(NS(=O)(=O)c2cc3c4c(cccc4c2)C(=O)NC3=O)cc1C	n	n	31	n	n	n
COc1ccc(/C=C(\C#N)c2nc3ccc(C)cc3[nH]2)cc1Oc1ccc(C(F)(F)F)cc1[N+](=O)[O-]	n	n	n	n	n	-58
CC(=O)c1ccc(OC(C)c2nc3ccccc3s2)cc1 (stereo not drawn)	x	n	n	n	n	n
O=C(O)C(Cc1ccc(Cl)cc1)Sc1nc2ccccc2[nH]1 (stereo not drawn)	x	n	x	n	x	n
SMILES	EBV gp42 block	VIM-2 inhibitor	BCLXL inh	IMP-1 inh	GLD-1 TGE inh	MEX-5 binding
O=C1c2ccccc2C(=O)N1CCCCN(C(=O)c1ccc([N+](=O)[O-])cc1)c1ccc(Cl)cc1	n	n	n	37	n	n
CSc1scc2c1-c1nc(SCC(=O)C(C)(C)C)ncc1CC2	n	n	n	9.8	n	n
CCCCC1(C)NC(=O)N(CC(=O)Nc2ccc(Cl)cc2C)C1=O (stereo not drawn)	x	x	x	x	n	x
CCCCNc1cc(Cl)nc(N)n1	n	n	30	n	n	n
Cc1sc(-c2ccncc2)nc1OC(=O)c1ccc(Cl)cc1	n	n	n	n	n	n
Nc1cc(C(=O)O)c(N)c2c1C(=O)c1ccccc1C2=O	119	n	155	n	112	-101
O=C(O)c1ccccc1C(=O)NCCc1c(C(=O)O)[nH]c2ccc(Cl)cc12	n	10.1	n	n	n	n
CCOc1ccc(C(=O)C[n+]2cccc3cc(C)ccc32)cc1	x	n	35	n	n	n
COc1ccc(N/C=C/C(=O)c2ccc3c(c2)OCO3)cc1OC	n	n	n	n	n	-34.1

High-throughput results: PubChem, several laboratories
